Read-outs that look alike come from different tables or passages of the source. Blank lines part the entries; values can stand above or below the compound they belong to.
Tests used:
M3 [1] = molecular target: T1, M3 (Homo sapiens, UniProt P20309); conditions: read-out: M3 EC50, cited from earlier work
M1 [2] = molecular target: T2, M1 (Homo sapiens, UniProt P11229); conditions: read-out: M1 EC50, cited from earlier work
T2 sequence (P11229 1-460): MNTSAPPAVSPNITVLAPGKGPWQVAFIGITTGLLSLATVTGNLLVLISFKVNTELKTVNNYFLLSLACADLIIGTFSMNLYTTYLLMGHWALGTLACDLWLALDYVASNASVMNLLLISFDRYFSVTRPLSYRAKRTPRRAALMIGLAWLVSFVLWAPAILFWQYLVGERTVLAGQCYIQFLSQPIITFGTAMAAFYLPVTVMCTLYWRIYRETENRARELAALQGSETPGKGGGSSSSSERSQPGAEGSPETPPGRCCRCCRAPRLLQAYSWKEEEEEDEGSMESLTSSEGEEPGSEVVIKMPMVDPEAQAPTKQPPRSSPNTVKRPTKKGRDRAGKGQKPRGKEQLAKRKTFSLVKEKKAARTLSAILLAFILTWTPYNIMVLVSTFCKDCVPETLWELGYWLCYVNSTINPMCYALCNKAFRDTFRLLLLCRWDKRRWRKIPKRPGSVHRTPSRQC

[3] = cited from earlier work
M4 [4] = molecular target: T3, M4 (Homo sapiens, UniProt P08173); conditions: read-out: M4 EC50, cited from earlier work
T3 sequence (P08173 1-479): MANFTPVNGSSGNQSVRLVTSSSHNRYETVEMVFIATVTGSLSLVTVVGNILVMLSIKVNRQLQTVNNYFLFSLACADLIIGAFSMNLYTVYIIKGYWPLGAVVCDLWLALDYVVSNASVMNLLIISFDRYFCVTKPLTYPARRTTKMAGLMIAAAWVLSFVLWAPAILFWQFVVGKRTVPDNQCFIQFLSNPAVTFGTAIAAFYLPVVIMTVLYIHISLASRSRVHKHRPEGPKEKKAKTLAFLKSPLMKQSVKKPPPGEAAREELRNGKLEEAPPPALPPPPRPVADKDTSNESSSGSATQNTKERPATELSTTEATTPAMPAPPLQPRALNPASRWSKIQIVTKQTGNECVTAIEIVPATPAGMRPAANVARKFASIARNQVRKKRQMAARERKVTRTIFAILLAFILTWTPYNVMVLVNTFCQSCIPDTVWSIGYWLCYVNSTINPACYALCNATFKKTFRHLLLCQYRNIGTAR

[5] = in words; cited from earlier work
M2 [6] = molecular target: T4, M2 (Homo sapiens, UniProt P08172); conditions: read-out: M2 EC50, cited from earlier work
T4 sequence (P08172 1-466): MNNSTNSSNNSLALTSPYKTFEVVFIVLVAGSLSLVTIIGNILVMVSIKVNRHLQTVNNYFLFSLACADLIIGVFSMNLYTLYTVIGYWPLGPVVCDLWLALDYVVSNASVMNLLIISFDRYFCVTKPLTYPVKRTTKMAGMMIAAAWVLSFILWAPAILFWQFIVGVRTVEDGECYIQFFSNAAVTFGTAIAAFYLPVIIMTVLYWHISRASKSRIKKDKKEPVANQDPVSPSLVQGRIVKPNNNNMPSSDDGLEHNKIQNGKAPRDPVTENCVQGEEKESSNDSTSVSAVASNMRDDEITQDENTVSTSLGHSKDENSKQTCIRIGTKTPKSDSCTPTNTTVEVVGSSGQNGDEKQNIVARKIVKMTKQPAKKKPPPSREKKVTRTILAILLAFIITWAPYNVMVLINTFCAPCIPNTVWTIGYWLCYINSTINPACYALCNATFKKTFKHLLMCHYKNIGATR

[7] = Ancillary pharmacology panel; format: binding
M5 [8] = molecular target: T5, M5 (Homo sapiens, UniProt P08912); assay: M5 PAM activity, mobilization of intracellular calcium in M5 CHO cells; format: cell-based
T5 sequence (P08912 1-532): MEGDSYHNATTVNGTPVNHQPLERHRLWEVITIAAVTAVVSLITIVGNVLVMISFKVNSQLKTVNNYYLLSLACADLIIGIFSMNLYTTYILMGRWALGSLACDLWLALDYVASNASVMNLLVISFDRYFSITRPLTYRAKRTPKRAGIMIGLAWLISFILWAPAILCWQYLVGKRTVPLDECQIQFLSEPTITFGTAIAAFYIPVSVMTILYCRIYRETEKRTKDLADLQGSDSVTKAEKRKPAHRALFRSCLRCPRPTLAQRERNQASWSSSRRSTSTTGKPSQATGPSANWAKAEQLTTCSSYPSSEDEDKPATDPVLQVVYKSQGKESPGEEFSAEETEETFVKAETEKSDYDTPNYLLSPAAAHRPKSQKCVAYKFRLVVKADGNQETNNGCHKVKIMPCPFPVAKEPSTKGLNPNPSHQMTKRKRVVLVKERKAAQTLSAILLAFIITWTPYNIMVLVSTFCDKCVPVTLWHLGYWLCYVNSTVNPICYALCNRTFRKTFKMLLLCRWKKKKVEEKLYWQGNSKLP

M4 [9] = molecular target: T3, M4; assay: 30 µM fold-shift selectivity assay, M4; format: cell-based
How it was run: (§1)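 Intracellular calcium mobilization in CHO cells expressing the receptor co-transfected with Gqi5 to couple it to calcium signalling. Test compound at a fixed 30 µM, read as the fold-shift of the acetylcholine concentration-response. Data are means from at least three independent determinations.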

M1 [10] = molecular target: T2, M1; assay: 30 µM fold-shift selectivity assay, M1; format: cell-based
How it was run: (§2)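 Intracellular calcium mobilization in CHO cells expressing the receptor. Test compound at a fixed 30 µM, read as the fold-shift of the acetylcholine concentration-response. Data are means from at least three independent determinations.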

M5 [11] = molecular target: T5, M5; assay: Human M5 ACh fold-shift assay at 30 µM; format: cell-based
M3 [12] = molecular target: T1, M3; assay: 30 µM fold-shift selectivity assay, M3; format: cell-based
How it was run: as §2

M2 [13] = molecular target: T4, M2; assay: 30 µM fold-shift selectivity assay, M2; format: cell-based
How it was run: as §1

M5 [14] = molecular target: T5, M5; format: cell-based; conditions: single point 10 µM, M5-CHO cells
M5 [15] = molecular target: T5, M5; conditions: read-out: M5 EC50; vs. M2–M5; cited from earlier work
H1 = H1 (Homo sapiens, UniProt P35367); assay: Ancillary pharmacology panel, H1; format: binding; conditions: same assay panel; significant = >50% inhibition at 10 µM
NET = NET (Homo sapiens, UniProt P23975); assay: Ancillary pharmacology panel, NET; format: binding; conditions: same assay panel; significant = >50% inhibition at 10 µM
Chain of NET (P23975 whole entry): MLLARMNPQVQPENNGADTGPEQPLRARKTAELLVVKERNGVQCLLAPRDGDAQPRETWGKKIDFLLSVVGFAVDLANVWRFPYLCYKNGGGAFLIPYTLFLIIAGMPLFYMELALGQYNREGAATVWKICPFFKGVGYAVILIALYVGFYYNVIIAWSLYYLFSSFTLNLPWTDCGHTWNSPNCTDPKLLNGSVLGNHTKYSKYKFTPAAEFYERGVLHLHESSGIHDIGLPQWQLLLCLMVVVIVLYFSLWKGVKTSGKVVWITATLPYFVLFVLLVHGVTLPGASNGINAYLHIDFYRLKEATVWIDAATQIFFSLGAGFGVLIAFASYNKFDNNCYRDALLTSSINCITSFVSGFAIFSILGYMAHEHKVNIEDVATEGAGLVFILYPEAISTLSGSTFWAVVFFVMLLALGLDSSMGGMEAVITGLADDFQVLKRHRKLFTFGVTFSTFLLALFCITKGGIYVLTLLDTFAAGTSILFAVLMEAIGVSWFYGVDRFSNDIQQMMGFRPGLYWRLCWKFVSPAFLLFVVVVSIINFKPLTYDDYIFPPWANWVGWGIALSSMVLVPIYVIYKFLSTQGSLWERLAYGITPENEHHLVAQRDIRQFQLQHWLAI

T1 sequence (P20309 whole entry): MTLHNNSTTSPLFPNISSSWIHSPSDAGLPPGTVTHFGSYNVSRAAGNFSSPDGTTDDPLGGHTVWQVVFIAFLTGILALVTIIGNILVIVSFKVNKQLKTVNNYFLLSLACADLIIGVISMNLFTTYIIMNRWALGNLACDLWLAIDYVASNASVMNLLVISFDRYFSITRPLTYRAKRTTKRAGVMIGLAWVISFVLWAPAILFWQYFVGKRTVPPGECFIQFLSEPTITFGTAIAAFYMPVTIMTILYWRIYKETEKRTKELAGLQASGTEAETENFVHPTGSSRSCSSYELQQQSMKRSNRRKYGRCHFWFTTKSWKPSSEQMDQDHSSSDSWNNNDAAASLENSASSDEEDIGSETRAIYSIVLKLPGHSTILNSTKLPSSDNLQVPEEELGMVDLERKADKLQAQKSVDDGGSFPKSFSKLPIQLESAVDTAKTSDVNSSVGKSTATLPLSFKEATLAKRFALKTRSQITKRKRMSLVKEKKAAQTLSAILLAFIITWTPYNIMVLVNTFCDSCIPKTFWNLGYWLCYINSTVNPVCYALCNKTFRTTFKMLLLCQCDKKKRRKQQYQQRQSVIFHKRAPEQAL
Chain of H1 (P35367 whole entry): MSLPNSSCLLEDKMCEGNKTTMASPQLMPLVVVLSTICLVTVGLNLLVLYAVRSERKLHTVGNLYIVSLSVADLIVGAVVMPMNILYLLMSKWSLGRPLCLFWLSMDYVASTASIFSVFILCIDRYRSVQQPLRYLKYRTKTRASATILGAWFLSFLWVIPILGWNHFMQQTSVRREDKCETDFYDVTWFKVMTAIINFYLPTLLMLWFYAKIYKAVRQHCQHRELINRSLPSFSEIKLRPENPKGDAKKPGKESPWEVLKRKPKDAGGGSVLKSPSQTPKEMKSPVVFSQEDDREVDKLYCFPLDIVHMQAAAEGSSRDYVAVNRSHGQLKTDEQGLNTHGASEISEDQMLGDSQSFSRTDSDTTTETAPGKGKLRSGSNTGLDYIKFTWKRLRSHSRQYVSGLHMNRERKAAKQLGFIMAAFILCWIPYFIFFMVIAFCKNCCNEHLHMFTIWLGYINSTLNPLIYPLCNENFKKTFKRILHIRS

M5 PAM activity (in words) (M5 [8]): loss in both potency and efficacy
SMILES: O=C1C(=O)N(Cc2c(F)cc(-c3ccccc3)cc2F)c2ccc(OC(F)(F)F)cc21 [compound 12]

M5 PAM activity (in words) (M5 [8]): devoid of M5 PAM activity
SMILES: O=C1C(=O)N(Cc2ccc(-c3ccncc3)cn2)c2ccc(OC(F)(F)F)cc21 [21c]

allosteric agonism (M5 [11]): ~ 20%
SMILES: O=C1C(=O)N(Cc2ccc(-c3ccccc3)nc2)c2ccc(OC(F)(F)F)cc21 [22a]
effect on M4, fold-shift selectivity (M4 [9]): neither 22a nor 27b showed any significant effect | effect on M1, fold-shift selectivity (M1 [10]): neither 22a nor 27b showed any significant effect | effect on M3, fold-shift selectivity (M3 [12]): neither 22a nor 27b showed any significant effect | effect on M2, fold-shift selectivity (M2 [13]): neither 22a nor 27b showed any significant effect

M5 PAM activity (in words) (M5 [8]): devoid of M5 PAM activity
SMILES: O=C1C(=O)N(Cc2ccc(-c3cccnc3)cn2)c2ccc(OC(F)(F)F)cc21 [21b]

M5 PAM activity (in words) (M5 [8]): loss in both potency and efficacy
SMILES: O=C1C(=O)N(Cc2ccc(-c3ccccc3)cc2F)c2ccc(OC(F)(F)F)cc21 [compound 11]

activity at H1 (H1): significant activity | activity at NET (NET): significant activity
SMILES: O=C1C(=O)N(Cc2ccc(Oc3cccc(F)n3)cc2)c2ccc(OC(F)(F)F)cc21 [27b]
effect on M4, fold-shift selectivity (M4 [9]): neither 22a nor 27b showed any significant effect | effect on M1, fold-shift selectivity (M1 [10]): neither 22a nor 27b showed any significant effect | effect on M3, fold-shift selectivity (M3 [12]): neither 22a nor 27b showed any significant effect | number of targets with modest activities ([7]; of the 68 targets): 11 targets | effect on M2, fold-shift selectivity (M2 [13]): neither 22a nor 27b showed any significant effect

The next lines start with the compound.

SMILES: O=C1C(=O)N(Cc2ccc(Oc3ccccc3)cc2)c2ccc(OC(F)(F)F)cc21 [compound 5]
EC50 (M3 [1]; vs. M1–M4): > 30 µM | EC50 (M1 [2]; vs. M1–M4): > 30 µM | logP [3]: > 4.5 | EC50 (M4 [4]; vs. M1–M4): > 30 µM | solubility [5]: limited solubility | EC50 (M2 [6]; vs. M1–M4): > 30 µM | number of targets with significant activity (>50% inhibition at 10 µM) ([7]; of 68 targets, 10 µM): 32 targets

SMILES: O=C1C(=O)N(Cc2ccc3c(c2)OCO3)c2ccc(OC(F)(F)F)cc21 [compound 13]
M5 PAM activity (in words) (M5 [8]): highly efficacious M5 PAM of comparable potency to 4

SMILES: O=C1C(=O)N(Cc2ccc(-c3ccccc3)cc2)c2ccc(OC(F)(F)F)cc21 [compound 4]
EC50 (M3 [1]; vs. M1–M4): > 30 µM | EC50 (M1 [2]; vs. M1–M4): > 30 µM | logP [3]: > 4.5 | EC50 (M4 [4]; vs. M1–M4): > 30 µM | solubility [5]: limited solubility | EC50 (M2 [6]; vs. M1–M4): > 30 µM

SMILES: CC1CCCN(COc2ccc3c(c2)C(=O)C(=O)N3Cc2ccc(-c3ccccc3)cc2)C1 (centres unmarked) [10ee]
ability to potentiate an EC20 of ACh (M5 [14]): did decrease the ACh EC20

SMILES: Cn1cc(-c2ccc(CN3C(=O)C(=O)c4ccccc43)c(F)c2)cn1 [compound 2]
EC50 (M3 [1]; vs. M2–M5): > 30 µM | EC50 (M1 [2]; PAM): 0.83 µM | EC50 (M4 [4]; vs. M2–M5): > 30 µM | EC50 (M2 [6]; vs. M2–M5): > 30 µM | EC50 (M5 [15]): > 30 µM

SMILES: O=C1C(=O)N(Cc2ccc(-c3ccccc3)cc2)c2ccc(OCCN3CCCC3)cc21 [10kk]
ability to potentiate an EC20 of ACh (M5 [14]): did decrease the ACh EC20

SMILES: CN(C)CCOc1ccc2c(c1)C(=O)C(=O)N2Cc1ccc(-c2ccccc2)cc1 [10gg]
ability to potentiate an EC20 of ACh (M5 [14]): did decrease the ACh EC20
